Reference: ChEMBL document CHEMBL4622976, “Development of pH/Glutathione-Responsive Theranostic Agents Activated by Glutathione S-Transferase π for Human Colon Cancer” (J Med Chem, 2020)

How the values were obtained:
[1] = Drug metabolism assessed as GSTpi (unknown origin) mediated compound fluorescence activation at 1 uM in presence of 1 mM Zn2+ by HPLC analysis; type: ADME; settings: human
In short: (§1)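 Selectivity test: compound (1 µM) with catalytic GSTπ and each analyte in water with 1% (v/v) DMSO at pH 4.0, 37 °C for 0.5 h. Analytes were cations at 1 mM; amino acids, vitamin C, Na2S and GSH at 100 µM. Readout was fluorescence emission spectra (excitation 440 nm, recorded 450–650 nm).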

[2] = Drug metabolism assessed as GSTpi (unknown origin) mediated compound fluorescence activation at 1 uM in presence of 1 mM Al3+ by HPLC analysis; type: ADME; settings: human; in short: as §1
[3] = Drug metabolism assessed as GSTpi (unknown origin) mediated compound fluorescence activation at 1 uM in presence of 1 mM Fe2+ by HPLC analysis; type: ADME; settings: human; in short: as §1
[4] = Drug metabolism assessed as GSTpi (unknown origin) mediated compound fluorescence activation at 1 uM in presence of 100 uM histidine by HPLC analysis; type: ADME; settings: human; in short: as §1
[5] = Drug metabolism assessed as GSTpi (unknown origin) mediated compound fluorescence activation at 1 uM in presence of 100 uM alanine by HPLC analysis; type: ADME; settings: human; in short: as §1
[6] = Drug metabolism assessed as GSTpi (unknown origin) mediated compound fluorescence activation at 1 uM in presence of 100 uM glycine by HPLC analysis; type: ADME; settings: human; in short: as §1
[7] = Drug metabolism assessed as GSTpi (unknown origin) mediated compound fluorescence activation at 1 uM in presence of 100 uM arginine by HPLC analysis; type: ADME; settings: human; in short: as §1
[8] = Drug metabolism assessed as GSTpi (unknown origin) mediated compound fluorescence activation at 1 uM in presence of 100 uM vitamin C by HPLC analysis; type: ADME; settings: human; in short: as §1
[9] = Drug uptake in human HT-29 cells at 1 uM measured within 10 mins by confocal fluorescence microscopy; type: ADME, cell-based; settings: ht-29, 10 min
In short: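 Cells were seeded at 2×10^5 in glass-bottom dishes and allowed to attach. Medium was then replaced with DMEM containing 1 µM compound. Confocal images were taken every minute for 60 min with a 40× water objective, 405 nm laser and 480–530 nm filter. Intracellular fluorescence intensity was quantified.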

[10] = Drug uptake in lysosome of human CCD-841 cells at 1 uM incubated for 60 mins by Lyso-tracker based confocal fluorescence microscopy; type: ADME; settings: 1 h
In short: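 HT29 and CCD841 cells were seeded at 2×10^5 in glass-bottom dishes. They were co-incubated in DMEM with compound (1 µM) and LysoTracker Red DND-99 (1 µM). Confocal imaging used a 40× water objective. Compound channel: 405 nm laser, 480–530 nm filter. LysoTracker channel: 561 nm laser, 580–630 nm filter.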

HT-29 [11] = assay: Antiproliferative activity against human HT-29 cells by MTT assay; type: functional, cell-based
In short: (§2)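 MTT assay. Cells were grown in DMEM/RPMI 1640 with 10% FBS, penicillin and streptomycin at 37 °C under 5% CO2. After a PBS wash, cells got 0.5 mg/mL MTT for 3 h at 37 °C. Formazan was dissolved in DMSO and absorbance read at 570 nm. Inhibition was expressed as a percentage and IC50 calculated. Means ± SD come from three separate experiments.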

[12] = Antiproliferative activity against rat 9L-2 cells by MTT assay; type: functional, cell-based; in short: as §2
[13] = Cytotoxicity against human CCD-841 cells by MTT assay; type: cell-based; in short: as §2
[14] = Drug localization in tumor of intra-operative mouse xenografted with human HT-29/Luc cells at 40 mg/kg, iv measured after 1 hrs post dose by fluorescence imaging assay; type: ADME, organism-based, Neoplasm; settings: in vivo
In short: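 Mice carrying subcutaneous HT29 tumours (1×10^6 cells, grown 3–4 weeks) received 40 mg/kg iv. They were imaged under 1% pentobarbital at 0, 1, 2, 4, 8 and 24 h post-injection (465 nm excitation filter, GFP emission filter). Excised tumours and major organs were then imaged ex vivo.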

[15] = Toxicity in ICR mouse assessed as induction of abnormality in general activity behavior at 240 mg/kg, ip for 14 days; type: organism-based; settings: in vivo, 336 h
In short: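 Female ICR mice (n = 10 per group) given a single intraperitoneal dose at 240.0, 300.0, 375.0, 468.8 or 585.9 mg/kg, or vehicle. Deaths recorded at 1 h, 4 h and daily through day 14. Body weight, drinking, eating and activity observed for abnormality; LD50 derived from mortality.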

[16] = Toxicity in ICR mouse assessed as induction of animal death at 240 to 585.9 mg/kg, ip measured after 1 hr; type: organism-based; settings: in vivo
In short: (§3)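 Female ICR mice, randomised, n = 10 per group. Single intraperitoneal dose of 240.0, 300.0, 375.0, 468.8 or 585.9 mg/kg, or vehicle. Deaths recorded at 1 h, 4 h, days 1–4 and days 5–14. Body weight, drinking, eating and activity observed over 14 days. Survival percentage taken on day 14; LD50 derived from the dose–mortality data.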

[17] = Toxicity in ICR mouse assessed as induction of animal death at 240 to 585.9 mg/kg, ip measured after 4 hrs; type: organism-based; settings: in vivo; in short: as §3
[18] = Toxicity in ICR mouse assessed as induction of animal death at 240 to 300 mg/kg, ip measured after 2 days; type: organism-based; settings: in vivo, 48 h; in short: as §3
[19] = Toxicity in ICR mouse assessed as induction of animal survival rate at 585.9 mg/kg, ip measured after 14 days; type: organism-based; settings: in vivo; in short: as §3
[20] = Toxicity in ICR mouse assessed as induction of animal survival rate at 468.8 mg/kg, ip measured after 14 days; type: organism-based; settings: in vivo; in short: as §3
[21] = Toxicity in ICR mouse assessed as induction of animal survival rate at 375 mg/kg, ip measured after 14 days; type: organism-based; settings: in vivo; in short: as §3
[22] = Toxicity in ICR mouse assessed as induction of animal survival rate at 300 mg/kg, ip measured after 14 days; type: organism-based; settings: in vivo; in short: as §3
[23] = Toxicity in ICR mouse assessed as induction of animal survival rate at 240 mg/kg, ip measured after 14 days; type: organism-based; settings: in vivo; in short: as §3
[24] = Toxicity in BALB/c mouse xenografted with human hT-29 cells assessed as effect on body mass at 20 to 40 mg/kg, ip dosed every day for 21 days; type: organism-based; settings: in vivo, 504 h
In short: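 Female BALB/c nude mice, 5-6 weeks old, inoculated subcutaneously with 1×10^6 HT29 cells. At tumor volume 100 mm³, animals randomized to compound or saline, given intraperitoneally every day for 21 days. Body weight recorded every three days; animals euthanized at 20% weight loss. Tumor volume = ½(L×W²) from caliper measurements; tumors excised and weighed at the end.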

HT-29 [25] = assay: Induction of apoptosis in human HT-29 cells at 1 uM incubated for 72 hrs by FITC-AnnexinV/PI staining based flow cytometry relative to control; type: functional
In short: (§4)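 HT29 cells were cultured 12 h, then exposed to compound (0.4, 1.0, 2.5 µM) or vehicle for 72 h. Harvested cells were stained with Annexin V and PI, and apoptotic cell percentages measured by flow cytometry. Means ± SD come from three separate experiments.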

HT-29 [26] = assay: Induction of apoptosis in human HT-29 cells at 2.5 uM incubated for 72 hrs by FITC-AnnexinV/PI staining based flow cytometry relative to control; type: functional; in short: as §4

In the case of COc1cc(-c2nc(NC(=O)OCC3=CCCCC3=O)cc3c2[nH]c2ccccc23)cc(OC)c1OC, the Drug metabolism [1] is reported as “Metabolite_Notdetected”, the Drug metabolism [2] is reported as “Metabolite_Notdetected” and the Drug metabolism [3] is reported as “Metabolite_Notdetected”. The Drug metabolism [4] was “Metabolite_Notdetected”, the Drug metabolism [5] was “Metabolite_Notdetected” and the Drug metabolism [6] was “Metabolite_Notdetected”. For the same compound, the Drug metabolism [7] was “Metabolite_Notdetected”, the Drug metabolism [8] was “Metabolite_Notdetected” and the Drug uptake [9] was “Active”. The Drug uptake [10] was “Not Active”, the IC50 (HT-29 [11]) was 920 nM and the IC50 [12] was 4.32 µM. For the same compound, the IC50 [13] was 23.4 µM, the Drug uptake [14] was “Active” and the Activity [15] was “Non-Toxic”. For the same compound, the Activity [16] was “Non-Toxic”, the Activity [17] was “Non-Toxic” and the Activity [18] was “Non-Toxic”. The survival at 336 h [19] was 10%, the survival at 336 h [20] was 40% and the survival at 336 h [21] was 80%. The survival at 336 h [22] was 100%, the survival at 336 h [23] was 100% and the Activity [24] was “Non-Toxic”. For the same compound, the Activity (HT-29 [25]) was 36.8% and the Activity (HT-29 [26]) was 52.3%.
